This is a sample that favours compounds with a hit; in the whole collection about 2.6% have one here.
SENP8 block-1: human SENP8 protease inhibitors, primary screen, biochemical, fluorescence, Nedd8 protein substrate, uHTS. inhibition, % at 20 µM. recombinant SENP8. hit rate 0.64% among 360,000. Sentrin-specific protease 8 (Homo sapiens), Q96LD8. AID 602440, 2012; in the data active = inhibition mostly above about 40%, no sharp cut-off; inactive = mostly below about 27%
SENP6 block: SENP6 protease inhibitors, primary screen, biochemical, luminescence, uHTS; Sentrin-specific protease 6 (Homo sapiens), Q9GZR1; inhibition, % at 10 µM; Recombinant SENP6 catalytic domain, aminoluciferin luminescence; AID 2599, 2010; hit rate 1.8% among 330,000;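 active = inhibition above about 50% at the single tested dose, limit read from the data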
Platelet DG rel: inhibitors of platelet dense granule secretion, primary screen, cell-based, MLPCN, human platelets. human platelet-rich plasma, SFLLRN dense granule ATP release, luminescence. inhibition, %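 (compounds screened at 7.5 µM in platelet-rich plasma)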. hit rate 0.22% among 300,000. AID 1663, 2009;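 active = mean replicate score, as percent of positive control, at or above 50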
SENP7 inh: SENP7 protease inhibitors, primary screen, biochemical, luminescence, uHTS; Sentrin-specific protease 7 (Homo sapiens), Q9BQF6; recombinant SENP7, Z-RLRGG-aminoluciferin luminescence, 40 min; inhibition, % at 5 µM; hit rate 1.5% among 330,000; AID 434973, 2010;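 active = inhibition above about 50% at the single test dose, limit read from the data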
Target sequence (Q9BQF6 706-1050 limits assumed): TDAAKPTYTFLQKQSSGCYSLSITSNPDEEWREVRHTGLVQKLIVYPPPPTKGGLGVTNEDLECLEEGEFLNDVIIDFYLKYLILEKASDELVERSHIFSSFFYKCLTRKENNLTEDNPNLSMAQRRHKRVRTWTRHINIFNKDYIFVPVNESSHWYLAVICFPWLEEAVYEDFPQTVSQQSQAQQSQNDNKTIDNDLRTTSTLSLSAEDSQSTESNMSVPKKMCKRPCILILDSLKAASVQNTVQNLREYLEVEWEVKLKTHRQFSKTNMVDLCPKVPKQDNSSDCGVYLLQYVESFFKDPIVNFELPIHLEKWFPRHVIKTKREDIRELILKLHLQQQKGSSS
SENP8 block-2: SENP8 protease inhibitors, primary screen, biochemical, luminescence. Sentrin-specific protease 8 (Homo sapiens), Q96LD8. purified SENP8, Z-RLRGG-aminoluciferin cleavage. inhibition, % at 10 µM. hit rate 1.2% among 330,000. AID 2540, 2010; in the data active = inhibition above about 50%
SENP1 inh: human SENP1 catalytic domain inhibitors, primary screen, biochemical, FRET, uHTS. Sentrin-specific protease 1 (Homo sapiens), Q9P0U3. recombinant SENP1 catalytic domain, CyPet-SUMO1-YPet FRET cleavage. inhibition, % at 10 µM. hit rate 0.21% among 360,000. AID 624204, 2012;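 active = inhibition at least 30% at 10 µM, raw YFP signal under a set limit, fluorescence ratio 0.5 to 1.5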
Target sequence (Q9P0U3 419-644 limits assumed): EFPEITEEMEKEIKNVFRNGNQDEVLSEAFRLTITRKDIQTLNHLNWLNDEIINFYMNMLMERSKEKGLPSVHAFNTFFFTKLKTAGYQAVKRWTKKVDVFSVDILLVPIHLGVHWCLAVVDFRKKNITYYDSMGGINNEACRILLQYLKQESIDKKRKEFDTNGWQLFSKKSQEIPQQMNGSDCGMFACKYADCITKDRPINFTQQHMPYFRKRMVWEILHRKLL
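System: Recombinant human SENP1 catalytic domain, His6-tagged | Incubation: Enzyme reaction for 50 min at room temperature, dark | Medium: Tris pH 8 with BME, BSA, NP40 and catalase | Also added: 25 nM SUMO1 FRET substrate | Compound: 10 µM single point, 0.5% DMSO | Measured by: FRET fluorescence in CFP and YFP emission channels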
A number is an active result; i = inactive; nt = not tested or not shown.

SMILES	SENP8 block-1	SENP6 block	Platelet DG rel	SENP7 inh	SENP8 block-2	SENP1 inh
O=c1c2ccccc2cnn1-c1nc2ccccc2[nH]1	i	nt	73.9	nt	nt	i
CN(C)c1ccc(/C=N/N=C2/NC(=O)/C(=C/c3ccc([N+](=O)[O-])cc3)S2)cc1	i	69	nt	i	i	i
CCn1c2ccccc2nc2cc3c(cc21)c(Cl)c(=O)c1ccccc13	80.8	nt	nt	nt	nt	i
CCOC(=O)C(=O)N(C)c1c(CC)nc2c(OCCC3CCCCC3)cccn12	i	nt	nt	nt	nt	i
O=C(N/N=C/c1ccc2c(c1)OCO2)c1ccc2c(c1)OCO2	i	i	i	i	i	i
Cn1nc(N2CCN(S(=O)(=O)c3ccccc3)CC2)c(=O)n(C)c1=O	i	i	nt	i	i	i
CC(=O)Nc1ccc(NC2=CC(=O)c3ccccc3C2=O)cc1	i	i	i	i	i	i
O=C(NCCO)c1ccc2c3n(nc2c1)-c1ccc(Cl)cc1CO3	i	i	i	i	i	i
O=C(O)c1ccc(N/N=C/C2=Cc3ccccc3OC2)cc1	i	100.6	i	98.9	98.0	i
Cc1ccc(N(C)S(=O)(=O)c2cccc(C(=O)OCC(=O)N(C)Cc3ccccc3)c2)cc1	i	nt	nt	nt	nt	i
CC(C)(C)c1ccc(C(=O)NC(=S)NNC(=O)c2cccs2)cc1	i	nt	52	nt	nt	i
Cc1ccc2nc(-c3ccc(NC(=O)CSc4nccc(=O)[nH]4)cc3)sc2c1	i	81	i	69	i	i
COC(=O)CC1OCC=C2CN3CCC45C6=CC(=O)C(=O)C([N+](=O)[O-])=C6NC4C1C2CC35 (stereo not drawn)	110	nt	nt	nt	nt	i
CCOC(=O)CNS(=O)(=O)c1cc(-c2n[nH]c(=O)c3ccccc23)ccc1C	i	nt	51	nt	nt	i
O=C(Nc1cccc(F)c1)N1CCc2nc(NCc3cccc(Oc4ccccc4)c3)ncc2C1	i	nt	nt	nt	nt	i
COc1cc2c(cc1OC)-c1cc(Nc3ccc(F)cc3)nc(=O)n1CC2	i	i	95	i	i	i
CCN1C(=O)/C(=C2\C=Cc3ccccc3N2CC)SC1=S	46.2	i	i	i	i	i
COc1ccc(C(c2c(C)[nH]n(-c3ccccc3)c2=O)c2c(C)[nH]n(-c3ccccc3)c2=O)cc1OC	84	i	i	i	i	i
COc1ccc(OC(F)(F)F)cc1CC1(C)C(=O)Nc2ccc(-c3ccsc3)cc21 (stereo not drawn)	i	nt	nt	nt	nt	i
Cc1[nH]n(-c2ccccc2)c(=O)c1C(C[N+](=O)[O-])c1ccc(Cl)cc1 (stereo not drawn)	45	i	i	i	i	i
CC1=NC(=O)C(N=Nc2ccccc2)N1c1ccccc1 (stereo not drawn)	46.2	i	i	i	i	i
COc1ccc(-c2[nH]n(-c3ccc([N+](=O)[O-])cc3)c(=O)c2C=NCc2ccc(F)cc2)cc1	i	i	i	i	i	i
CCOc1ccc2noc3c2c1C(=O)c1ccccc1-3	70	79	i	i	i	i
CC(=O)Nc1ccc(S(=O)(=O)Nc2ccc3nc(C)sc3c2)cc1	i	i	nt	i	i	i
O=C(N/N=C/c1ccc([N+](=O)[O-])cc1)c1cc(C2CC2)[nH]n1	i	i	i	i	i	i
SMILES	SENP8 block-1	SENP6 block	Platelet DG rel	SENP7 inh	SENP8 block-2	SENP1 inh
CCC(C(=O)Nc1cc(Cl)c(OC)cc1OC)c1ccccc1 (stereo not drawn)	i	i	i	i	i	i
COc1ccc(C(=O)/C(C#N)=N/Nc2ccc([N+](=O)[O-])cc2)cc1	39.5	i	i	i	i	i
CCN1/C(=C/c2ccc3cc(C)ccc3[n+]2C)Sc2ccc3sccc3c21	i	nt	nt	nt	nt	44.1
CCOC(=O)c1cc2cc(OC)ccc2nc1C	i	i	66	i	i	i
COc1cc2c(cc1OC)-c1cc(Nc3cccc(F)c3)nc(=O)n1CC2	i	i	71	i	i	i
CCN(CC)S(=O)(=O)c1cccc(NC(=O)CCNC(=O)NC23CC4CC(CC(C4)C2)C3)c1	i	i	i	i	i	i
CN(N=Nc1nc[nH]c1C(=O)NN)C1CCCCC1	i	nt	nt	nt	nt	i
Cc1csc(N/N=C/c2ccc([N+](=O)[O-])cc2)n1	i	i	i	i	i	i
O=C(O)c1cccc(NC(=O)c2ccc3c(c2)C(=O)N(Cc2ccco2)C3=O)c1	i	89	i	88	84	i
Cc1ccccc1NC1=C/C(=N\S(=O)(=O)c2cccs2)c2ccccc2C1=O	99	86	i	89	90	i
O=C(NCCCN1CCOCC1)C1(c2ccccc2)CCCC1	i	i	70	i	i	i
CC(C)c1nnc(NC(=O)c2sc3ccccc3c2Cl)s1	i	i	i	i	i	i
O=C(COC(=O)CNC(=O)c1ccccc1)NCCCc1ccccc1	i	i	nt	i	i	i
Cc1ccc(C(=O)Cc2cc3ccccc3oc2=O)c(C)c1	i	i	i	i	i	i
COc1ccc(CNC(=O)c2csc3c2CCCC3)cc1	i	i	nt	i	i	i
O=C(COC(=O)CNC(=O)c1ccccc1)NC12CC3CC(CC(C3)C1)C2	i	nt	nt	nt	nt	i
N#CC1=C(N)C(C#N)(C#N)[C@H](c2ccoc2)[C@H]2CN(Cc3ccccc3)CC=C12	i	91.4	i	77.1	84.0	i
O=C(Nc1cccc2cccnc12)c1ccc2c(c1)OCCO2	i	i	i	i	i	i
COc1cccc(C(=O)Nc2cc3c(cc2Cl)OCCCO3)c1	i	51	i	i	i	i
Cn1nc(C(=O)Nc2nc3ccc(S(C)(=O)=O)cc3s2)ccc1=O	i	i	53	i	i	i
Cc1ccc(S(=O)(=O)N2CCCCC2)cc1NC(=O)COC(=O)c1cccn1C	i	i	nt	i	i	i
CCOC(=O)CCc1c(C)nc(SCc2ccc(C(=O)O)cc2)c(C#N)c1C	i	i	i	i	i	i
O=C1C=C(N2CCCCC2)c2ccccc2C1=O	i	93	i	55	83	i
O=[N+]([O-])c1ccc(O)c(/C=N/Nc2ccccn2)c1	i	nt	i	nt	nt	i
CC1(C)CC(N2CCC(=O)NC2=S)CC(C)(C)N1	i	i	69	i	i	i
CCCCOc1ccccc1C1C(C(=O)OC)=CN(CC)C=C1C(=O)OC	i	i	51	i	i	i
Cc1oc(-c2ccccc2)cc1C(=O)Nc1ccccc1	i	i	i	i	i	i

Source: PubChem BioAssay
